The values below come from ChEMBL document CHEMBL1158412, “Novel pyridopyrimidine derivatives as inhibitors of stable toxin a (STa) induced cGMP synthesis” (Bioorg Med Chem Lett, 2009).

As usually defined, the IC50 is the concentration at which inhibition is half-maximal. For orientation: inhibition means the change of the read-out against control, counted positive when it falls.

System in the first assay: not listed separately
The assay can be described thus: Inhibition of Escherichia coli heat stable toxin A-stimulated cGMP accumulation in human T84 cells pretreated 10 mins before 1 nM toxin challenge measured after 10 mins of induction by ELISA. The assay is classed as cell-based.
For `Cn1c2c(c(=O)n(C)c1=O)C(c1cccc(Br)c1)C1=C(N2)c2ccccc2C1=O` (centres undefined), the IC50 was 9.6 µM.

As to `Cn1c2c(c(=O)n(C)c1=O)C(c1cc(C(F)(F)F)cc(C(F)(F)F)c1)C1=C(N2)c2ccccc2C1=O` (centres undefined), the IC50 came out at 2.5 µM.

For `Cn1c2c(c(=O)n(C)c1=O)C(c1cc(F)cc(C(F)(F)F)c1)C1=C(N2)c2ccccc2C1=O` (centres undefined), the 50% inhibitory concentration (IC50) amounted to 3.4 µM.

The next assay deals with T84. The assay can be described thus: Inhibition of Escherichia coli heat stable toxin A-stimulated cGMP accumulation in human T84 cells at 50 uM pretreated 10 mins before 250 nM toxin challenge measured after 10 mins of induction by ELISA. Type of assay: cell-based. The method, boiled down: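 T84 cells preincubated 10 min with test compound, then left unstimulated (basal) or stimulated with 250 nM STa for 10 min; cGMP extracted and quantified by ELISA. Each plate included a vehicle control, and percent inhibition was calculated per plate.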
(In general: In an ELISA, binding on a coated surface is turned into a signal by an enzyme label.)
On to `CC(C)C(=O)N1C2=C(C(=O)c3ccccc32)C(c2ccc(Cl)cc2)c2c1n(C)c(=O)n(C)c2=O` (centres undefined), for which the inhibition amounted to 22%.

Turning to `Cn1c2c(c(=O)n(C)c1=O)C(c1ccccc1)C1=C(N2)c2ccccc2C1=O` (centres undefined), the inhibition amounted to 7%.

For `Cn1c2c(c(=O)n(C)c1=O)C(c1cccc(Br)c1)C1=C(N2)c2ccccc2C1=O` (centres undefined), the inhibition worked out at 86%.

Consider `Cn1c2c(c(=O)[nH]c1=O)C(c1cccc(Br)c1)C1=C(N2)c2ccccc2C1=O` (centres undefined), for which the inhibition amounted to 1%.

For the molecule `Cn1c2c(c(=O)n(C)c1=O)C(c1cccc(F)c1)C1=C(N2)c2ccccc2C1=O` (centres undefined), the inhibition stood at 63%.

`Cn1c2c(c(=O)n(C)c1=O)C(c1ccc(O)c(O)c1)C1=C(N2)c2ccccc2C1=O` (centres undefined): the inhibition is 26%.

With `Cn1c2c(c(=O)n(C)c1=O)C(c1cccc(Br)c1)C1=C(CC(c3ccco3)CC1=O)N2` (centres undefined), the inhibition amounted to 2%.

For `Cn1c2c(c(=O)n(C)c1=O)C(c1cc(F)cc(F)c1)C1=C(N2)c2ccccc2C1=O` (centres undefined), the inhibition amounted to 63%.

Consider `Cn1c2c(c(=O)[nH]c1=O)C(c1cc(F)cc(C(F)(F)F)c1)C1=C(N2)c2ccccc2C1=O` (centres undefined), for which the inhibition is -6%.

For the molecule `Cn1c2c(c(=O)[nH]c1=O)C(c1cc(C(F)(F)F)cc(C(F)(F)F)c1)C1=C(N2)c2ccccc2C1=O` (centres undefined), the inhibition amounted to 19%.

Consider `Cn1c2c(c(=O)n(C)c1=O)C(c1ccc(F)c(F)c1F)C1=C(CC(c3ccco3)CC1=O)N2` (centres undefined), for which the inhibition was -3%.

Take `Cn1c2c(c(=O)n(C)c1=O)C(c1cccc(C(F)(F)F)c1)C1=C(N2)c2ccccc2C1=O` (centres undefined): the inhibition worked out at 73%.

For the molecule `Cn1c2c(c(=O)n(C)c1=O)C(c1cccc(C#N)c1)C1=C(N2)c2ccccc2C1=O` (centres undefined), the inhibition came to 23%.

Take `Cn1c2c(c(=O)n(C)c1=O)C(c1ccc(F)c(F)c1F)C1=C(N2)c2ccccc2C1=O` (centres undefined): the inhibition is 62%.

For `O=C1C2=C(Nc3[nH]c(=O)[nH]c(=O)c3C2c2cc(C(F)(F)F)cc(C(F)(F)F)c2)c2ccccc21` (centres undefined), the inhibition was determined as 56%.

With `COc1cc(C2C3=C(Nc4c2c(=O)n(C)c(=O)n4C)c2ccccc2C3=O)ccc1O` (centres undefined), the inhibition came to 29%.

As to `CC1=C(C(=O)Nc2ccccc2)C(c2cc(C(F)(F)F)cc(C(F)(F)F)c2)c2c(n(C)c(=O)n(C)c2=O)N1` (centres undefined), the inhibition was 22%.

In the case of `Cn1c2c(c(=O)n(C)c1=O)C(c1cccc(C(F)(F)F)c1F)C1=C(N2)c2ccccc2C1=O` (centres undefined), the inhibition was determined as 80%.

Turning to `Cn1c2c(c(=O)n(C)c1=O)C(c1cc(C(F)(F)F)cc(C(F)(F)F)c1)C1=C(N2)c2ccccc2C1=O` (centres undefined), the inhibition was determined as 93%.

`Cn1c2c(c(=O)n(C)c1=O)C(c1cc(F)cc(C(F)(F)F)c1)C1=C(N2)c2ccccc2C1=O` (centres undefined): the inhibition worked out at 93%.

For the molecule `Cn1c2c(c(=O)n(C)c1=O)C(c1cc(F)cc(F)c1F)C1=C(N2)c2ccccc2C1=O` (centres undefined), the inhibition is 42%.

For the molecule `CC1=C(C(N)=O)C(c2cc(C(F)(F)F)cc(C(F)(F)F)c2)c2c(n(C)c(=O)n(C)c2=O)N1` (centres undefined), the inhibition was determined as 8%.

With `Cn1c(=O)c2c(-c3cccc(Br)c3)c3c(nc2n(C)c1=O)-c1ccccc1C3=O`, the inhibition was 2%.

As to `O=C1C2=C(Nc3[nH]nc(-c4ccsc4)c3C2c2cc(C(F)(F)F)cc(C(F)(F)F)c2)c2ccccc21` (centres undefined), the inhibition is -2%.

For `CC1=C(C(=O)Nc2nccs2)C(c2cccc(Br)c2)c2c(n(C)c(=O)n(C)c2=O)N1` (centres undefined), the inhibition was 11%.

As to `Cn1c2c(c(=O)n(C)c1=O)C(c1cccc(Br)c1)C1=C(CCC1=O)N2` (centres undefined), the inhibition was 56%.
